{"source": "ChEMBL document CHEMBL4308887", "about": "“Synthesis and biological evaluation of clovamide analogues with catechol functionality as potent Parkinson's disease agents in vitro and in vivo” (Bioorg Med Chem Lett, 2019)", "key": {"SH-SY5Y [1]": {"system": "SH-SY5Y", "experiment": "Protection against H2O2-induced apoptosis in human SH-SY5Y cells assessed as late apoptotic cells at 10 uM preincubated for 6 hrs followed by H2O2 addition and measured after 24 hrs by Annexin V-FITC/propidium iodide staining based flow cytometry (reference value: 77.5%)", "assay_type": "functional"}, "SH-SY5Y [2]": {"system": "SH-SY5Y", "experiment": "Protection against H2O2-induced apoptosis in human SH-SY5Y cells assessed as decrease in cleaved caspase3 expression preincubated for 6 hrs followed by H2O2 addition and measured after 24 hrs by Western blot analysis", "assay_type": "functional, cell-based", "in_short": "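Western blot of Bax, Bcl-2 and cleaved caspase-3 in SH-SY5Y after pretreatment (1, 10 μM) and 600 μM H₂O₂. β-actin internal standard; Bax/Bcl-2 ratio from densitometry. Mean ± S.E.M., three independent experiments.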"}, "SH-SY5Y [3]": {"system": "SH-SY5Y", "experiment": "Neuroprotection against H2O2-induced cell death in human SH-SY5Y cells assessed as cell viability at 10 uM preincubated for 6 hrs followed by H2O2 addition and measured after 24 hrs by MTT assay relative to control", "assay_type": "functional", "details": "read-out: Activity", "in_short": "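SH-SY5Y cells pretreated with 1 at 1 or 10 μM, then exposed to 600 μM H₂O₂. Viability by MTT, expressed as % of control. DMSO below 0.1%. Mean ± S.E.M. of three independent experiments.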"}, "SH-SY5Y [4]": {"system": "SH-SY5Y", "experiment": "Protection against H2O2-induced apoptosis in human SH-SY5Y cells assessed as early apoptotic cells at 10 uM preincubated for 6 hrs followed by H2O2 addition and measured after 24 hrs by Annexin V-FITC/propidium iodide staining based flow cytometry (reference value: 6.6%)", "assay_type": "functional"}, "SH-SY5Y [5]": {"system": "SH-SY5Y", "experiment": "Neuroprotection against H2O2-induced toxicity in human SH-SY5Y cells assessed as LDH release at 10 uM preincubated for 6 hrs followed by H2O2 addition and measured after 24 hrs (reference value: 339.93 +/- 3.66 U/L)", "assay_type": "functional", "in_short": "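Cells pretreated with test agent (1 or 10 μM), then 600 μM H₂O₂; plasma membrane damage read as LDH leakage into medium (U/L). DMSO below 0.1% in all groups. Mean ± S.E.M. of three independent experiments.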"}, "SH-SY5Y [6]": {"system": "SH-SY5Y", "experiment": "Induction of apoptosis in non-stimulated human SH-SY5Y cells assessed as early apoptotic cells at 10 uM measured after 6 hrs by Annexin V-FITC/propidium iodide staining based flow cytometry (reference value: 4.5%)", "assay_type": "cell-based"}, "[7]": {"experiment": "Oral bioavailability in Sprague-Dawley rat at 25 mg/kg by LC-MS/MS analysis", "assay_type": "ADME, organism-based", "details": "in vivo", "in_short": "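Male Sprague–Dawley rats (n = 3) dosed i.v. 5 mg/kg (5% DMSO, 2% F68, 93% saline) or p.o. 25 mg/kg (0.5% methylcellulose, 1% Tween 80). Orbital blood at 0.083–24 h (12 points). Plasma concentration–time profiles gave Cl, Vdss, AUC, T1/2, Tmax, Cmax, MRT and absolute F.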"}, "SH-SY5Y [8]": {"system": "SH-SY5Y", "experiment": "Neuroprotection against H2O2-induced cell death in human SH-SY5Y cells at 100 uM preincubated for 6 hrs followed by H2O2 addition and measured after 24 hrs by MTT assay relative to control", "assay_type": "functional", "in_short": "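Human SH-SY5Y neuroblastoma cells pretreated with compound at 100 μM for 6 h, then exposed to 600 μM H₂O₂ for 24 h; viability read by MTT and expressed as protection rate relative to untreated control. DMSO below 0.1% in all groups. Primary single-concentration screen; three independent experiments.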"}, "[9]": {"experiment": "Activation of PI3K/Akt/mTOR signaling in human SH-SY5Y cells assessed as increase in AKT phosphorylation after 5 to 360 mins by Western blot analysis", "assay_type": "cell-based", "in_short": "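SH-SY5Y cells, unstimulated, exposed to 1 for 5, 15, 30, 60, 120, 240 or 360 min. Phospho-AKT and phospho-mTOR measured by western blot, reported as p-AKT/t-AKT and p-mTOR/t-mTOR ratios after densitometry. Mean ± S.E.M. of three independent experiments.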"}, "SH-SY5Y [10]": {"system": "SH-SY5Y", "experiment": "Protection against H2O2-induced apoptosis in human SH-SY5Y cells assessed as improvement in nuclear fragmentation at 1 to 10 uM preincubated for 6 hrs followed by H2O2 addition and measured after 24 hrs by Hoechst 33342 staining based inverted microscopic analysis", "assay_type": "functional, cell-based", "in_short": "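Hoechst 33342 nuclear staining after pretreatment and 600 μM H₂O₂. Nuclear fragmentation and DNA condensation were scored visually.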"}, "SH-SY5Y [11]": {"system": "SH-SY5Y", "experiment": "Induction of apoptosis in non-stimulated human SH-SY5Y cells assessed as necrotic cells at 10 uM measured after 6 hrs by Annexin V-FITC/propidium iodide staining based flow cytometry (reference value: 0.6%)", "assay_type": "cell-based"}, "SH-SY5Y [12]": {"system": "SH-SY5Y", "experiment": "Protection against H2O2-induced oxidative stress in human SH-SY5Y cells assessed as reactive oxygen species level at 1 uM preincubated for 6 hrs followed by H2O2 addition and measured after 24 hrs by DHE dye based flow cytometry (reference value: 18.6%)", "assay_type": "functional"}, "SH-SY5Y [13]": {"system": "SH-SY5Y", "experiment": "Protection against H2O2-induced mitochondrial dysfunction in human SH-SY5Y cells assessed as increase in mitochondrial membrane potential at 1 to 10 uM preincubated for 6 hrs followed by H2O2 addition and measured after 24 hrs by Rh123 staining based inverted microscopic analysis", "assay_type": "functional, cell-based", "in_short": "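ΔΨm examined by inverted fluorescence microscopy and flow cytometry after pretreatment (1, 10 μM) and 600 μM H₂O₂. Reported as % of control. Mean ± S.E.M., three independent experiments.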"}, "[14]": {"experiment": "Activation of PI3K/Akt/mTOR signaling in human SH-SY5Y cells assessed as up regulation of H2O2-induced HO-1 expression at 10 uM preincubated for 6 hrs followed by H2O2 addition and after 24 hrs in presence of PI3K/Akt/mTOR inhibitor LY294002 by Western blot analysis", "assay_type": "cell-based", "in_short": "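SH-SY5Y cells preincubated 1 h with one inhibitor: SB203580 10 μM, LY294002 5 μM, U0126 10 μM, SP600125 5 μM or rapamycin 100 nM. Then 1 (10 μM) for 6 h, then 600 μM H₂O₂. HO-1 measured by western blot and densitometry. Mean ± S.E.M., three independent experiments.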"}, "Mus musculus [15]": {"system": "Mus musculus", "experiment": "Anti-parkinson's activity in MPTP-induced C57Bl/6 mouse model of Parkinson's disease assessed as increase in tyrosine hydroxylase expression in striatum at 10 to 20 mg/kg, ig pretreated for 10 days followed by MPTP challenge measured 10 days post MPTP addition by Western blot analysis", "assay_type": "functional, organism-based", "in_short": "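Tissue taken 10 days after MPTP injection from mice dosed orally with 1 (10 or 20 mg/kg). TH in SNpc and striatum by western blot, and by DAB immunostaining. Three of the mice per group analysed. Mean ± S.D., n = 6 mice/group.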"}, "SH-SY5Y [16]": {"system": "SH-SY5Y", "experiment": "Cytotoxicity against non-stimulated human SH-SY5Y cells assessed as effect on cell viability at 1 to 100 uM measured after 24 hrs by MTT assay"}, "Mus musculus [17]": {"system": "Mus musculus", "experiment": "Anti-parkinson's activity in MPTP-induced C57Bl/6 mouse model of Parkinson's disease assessed as decrease in ratio of Bax/Bcl2 expression in striatum at 10 to 20 mg/kg, ig pretreated for 10 days followed by MPTP challenge measured 10 days post MPTP addition by Western blot analysis", "assay_type": "functional, organism-based"}}, "note": "Calls of active or inactive are those of the source. The rule behind the calls is not given here."}
{"smiles": "COC(=O)[C@H](Cc1ccccc1)NC(=O)/C=C/c1ccc(O)c(O)c1", "note": "[N-CAFFEOYL-PHENYLALANINE METHYL ESTER]", "values": [{"measurement": "Activity", "setting": "SH-SY5Y [1]", "result": 4.3, "unit": "%"}, {"measurement": "Activity", "setting": "SH-SY5Y [2]", "result": "Dose-dependent effect"}, {"measurement": "viability at 10 µM", "setting": "SH-SY5Y [3]", "result": "80.8 to 89", "unit": "%"}, {"measurement": "Activity", "setting": "SH-SY5Y [4]", "result": 4.5, "unit": "%"}, {"measurement": "Activity", "setting": "SH-SY5Y [5]", "result": 180.66, "unit": "U/L"}, {"measurement": "Activity", "setting": "SH-SY5Y [6]", "result": 1.4, "unit": "%"}, {"measurement": "bioavailability", "setting": "[7]", "result": 15.2, "unit": "%"}, {"measurement": "Activity", "setting": "SH-SY5Y [8]", "result": ">50", "unit": "%"}, {"measurement": "Activity", "setting": "[9]", "result": "Active"}, {"measurement": "Activity", "setting": "SH-SY5Y [10]", "result": "Active"}, {"measurement": "Activity", "setting": "SH-SY5Y [11]", "result": 1.1, "unit": "%"}, {"measurement": "Activity", "setting": "SH-SY5Y [12]", "result": 14, "unit": "%"}, {"measurement": "Activity", "setting": "SH-SY5Y [13]", "result": "Active"}, {"measurement": "Activity", "setting": "[14]", "result": "inactive"}, {"measurement": "Activity", "setting": "Mus musculus [15]", "result": "Active"}, {"measurement": "Activity", "setting": "SH-SY5Y [16]", "result": "Non-Toxic"}, {"measurement": "Activity", "setting": "Mus musculus [17]", "result": "Active"}]}
